Results of several laboratories.
Observed: cell growth or viability

| Structure (SMILES) | cell line | method | time | notes | IC50 [µM] |
| --- | --- | --- | --- | --- | --- |
| N.N.[Cl][Pt][Cl] | WSU-NHL | ATP luminescence | 72 h | – | 1.18 |
| COc1cc(C(=O)c2nc(-c3c[nH]c4ccccc34)c[nH]2)cc(OC)c1OC | PC-3 | MTS | 72 h | – | 0.0711 |
| CC(=N)S | NIH3T3 | – | 96 h | – | 109 |
| CC(C)C[C@H](NC(=O)[C@H](CCCCN)NC(=O)[C@H](Cc1c[nH]c2ccccc12)NC(=O)[C@H](Cc1c[nH]c2ccccc12)NC(=O)[C@H](CCCNC(=N)N)NC(=O)[C@H](Cc1c[nH]c2ccccc12)NC(=O)[C@H](Cc1c[nH]cn1)NC(=O)[C@@H](N)CCCNC(=N)N)C(=O)N[C@@H](Cc1c[nH]cn1)C(=O)N[C@@H](Cc1c[nH]c2ccccc12)C(=O)N[C@@H](CCCNC(=N)N)C(=O)N[C@@H](CCC(=O)O)C(=O)N[C@@H](Cc1c[nH]c2ccccc12)C(N)=O | A549 | MTT | 24 h | – | 71 |
| CC[C@H](C)[C@H](NC(=O)CN)C(=O)NCC(=O)N[C@@H](C)C(=O)N[C@H](C(=O)N[C@@H](CC(C)C)C(=O)N[C@@H](CCCCN)C(=O)N[C@H](C(=O)N[C@@H](CC(C)C)C(=O)N[C@H](C(=O)N[C@H](C(=O)NCC(=O)N[C@@H](CC(C)C)C(=O)N1CCC[C@H]1C(=O)N[C@@H](C)C(=O)N[C@@H](CC(C)C)C(=O)N[C@H](C(=O)N[C@@H](CO)C(=O)N[C@@H](Cc1c[nH]c2ccccc12)C(=O)N[C@H](C(=O)N[C@@H](CCCCN)C(=O)N[C@@H](CCCNC(=N)N)C(=O)N[C@@H](CCCCN)C(=O)N[C@@H](CCCNC(=N)N)C(=O)N[C@@H](CCC(N)=O)C(=O)N[C@@H](CCC(N)=O)C(N)=O)[C@@H](C)CC)[C@@H](C)CC)[C@@H](C)O)[C@@H](C)O)C(C)C)C(C)C | IPEC-J2 | MTT | 24 h | – | 8.58 |
| CC(C)C[C@H](NC(=O)[C@@H](N)CCCNC(=N)N)C(=O)N[C@@H](CCCNC(=N)N)C(=O)N[C@@H](CCCCN)C(=O)N[C@@H](Cc1ccccc1)C(=O)N[C@@H](CCCNC(=N)N)C(=O)N[C@@H](CCCNC(=N)N)C(=O)N[C@@H](CCCNC(=N)N)C(=O)N[C@@H](Cc1ccccc1)C(=O)N[C@@H](CCCNC(=N)N)C(=O)N[C@@H](CCCCN)C(=O)N[C@@H](CCC(=O)O)C(=O)NCC(N)=O | A549 | MTT | 24 h | – | > 500 |
| COc1cc(C(=O)c2nc(-c3cccc4c3ccn4C)c[nH]2)cc(OC)c1OC | PC-3 | MTS | 72 h | – | 0.0127 |
| CC[C@H](C)[C@H](NC(=O)[C@H](CCCCN)NC(=O)[C@H](CCCCN)NC(=O)[C@H](CC(C)C)NC(=O)[C@H](CC(C)C)NC(=O)[C@H](CCCCN)NC(=O)[C@H](CCCCN)NC(=O)[C@H](CC(C)C)NC(=O)[C@H](CCCCN)NC(=O)[C@H](CCCCN)NC(=O)[C@@H](N)CC(C)C)C(=O)N[C@@H](CCCCN)C(=O)N[C@@H](CCCNC(=N)N)C(N)=O | A549 | MTT | 24 h | – | > 500 |
| O=[N+]([O-])c1ccc(NCCCCCCN=C=S)c2nonc12 | PC-3 | MTT | 24 h | – | 1 |
| COc1c(C)c2c(c(O)c1C/C=C(\C)CCC(=O)O)C(=O)OC2 | JIMT-1 | – | – | – | 1.15 |
| N.N.[Cl][Pt][Cl] | NIH3T3 | – | 96 h | 3D culture | 33.8 |
| COc1cc(C(=O)c2nc(-c3cccc4[nH]ccc34)cn2C)cc(OC)c1OC | PC-3 | MTS | 72 h | – | 0.17 |
| O=C1CCP(c2ccccc2)CC1 | PC-3 | MTT | 72 h | – | 84.2 |
| CC(C)C[C@H](NC(=O)[C@H](CCCCN)NC(=O)[C@H](Cc1c[nH]c2ccccc12)NC(=O)[C@H](CCCNC(=N)N)NC(=O)[C@H](CCCCN)NC(=O)[C@H](CC(C)C)NC(=O)[C@H](Cc1ccccc1)NC(=O)[C@H](CCCCN)NC(=O)[C@H](CCCCN)NC(=O)[C@H](CC(C)C)NC(=O)[C@H](CC(C)C)NC(=O)[C@H](CCCCN)NC(=O)[C@@H](N)CO)C(N)=O | A549 | MTT | 24 h | – | 26 |
| COc1cc(C(=O)c2nc(-c3cccc4[nH]ccc34)c[nH]2)cc(OC)c1OC | PC-3 | MTS | 72 h | – | ~0.0013 |
